KCNQ1 block – blocks the human KCNQ1 potassium channel; CHO-K1 KCNQ1, FluxOR thallium flux fluorescence; stronger effect = higher value; P51787; hit rate 1.3% among 310,000; B-score at 10 µM;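 active means compounds whose thallium flux B-score, printed positive for inhibition, exceeds three library SD while starting fluorescence stays within three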;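 further: channel opened by potassium depolarization with thallium stimulus after 20 min compound exposure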
hERG rescue – shields human hERG channel from block by proarrhythmic agents. CHO-hERG, FluxOR thallium flux, dofetilide IC70 present. Q12809. hit rate 0.51% among 310,000. activation (rescue from dofetilide block), less the hit threshold, % at 10 µM. AID 1511;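 active means activation above the mean of controls blocked by dofetilide plus 5 SD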;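 further: thallium influx through hERG after potassium depolarization seen as dye fluorescence rise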
KCNK9 block – blocks the human KCNK9 two-pore domain potassium channel; HEK293 KCNK9, FluxOR thallium flux fluorescence; stronger effect = lower value; B-score at 10 µM; hit rate 1.2% among 310,000; AID 488922;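 active means ratio B-score over 3 SD below the library mean, with starting fluorescence within 5 SD of its mean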;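 further: negative B-score means less thallium flux so channel inhibition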
KCNK3 inh – human KCNK3 channel inhibition, primary screen | O14649 | CHO-KCNK3 thallium flux, FluxOR fluorescence; stronger effect = lower value | B-score at 10 µM | hit rate 0.84% among 340,000;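 active means B-score under library mean minus 4 SD, starting fluorescence ratio at most library mean plus 5 SD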;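 further: more negative B-score means stronger inhibition of thallium flux through KCNK3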
Target sequence (O14649 whole entry, looked up): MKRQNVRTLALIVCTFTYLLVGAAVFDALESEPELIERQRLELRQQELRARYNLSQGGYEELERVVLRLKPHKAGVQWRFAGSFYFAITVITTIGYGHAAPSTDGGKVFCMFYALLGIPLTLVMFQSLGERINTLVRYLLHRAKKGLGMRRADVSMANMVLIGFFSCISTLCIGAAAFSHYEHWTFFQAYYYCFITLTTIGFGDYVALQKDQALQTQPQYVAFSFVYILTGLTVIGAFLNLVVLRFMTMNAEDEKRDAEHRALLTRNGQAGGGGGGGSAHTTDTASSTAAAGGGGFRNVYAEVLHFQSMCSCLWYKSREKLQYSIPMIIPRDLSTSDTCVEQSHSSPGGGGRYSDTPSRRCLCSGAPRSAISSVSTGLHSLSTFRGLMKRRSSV
KCNQ1 pot – potentiates or activates the human KCNQ1 potassium channel; P51787; CHO-K1 KCNQ1, thallium flux FluxOR fluorescence; stronger effect = higher value; B-score at 10 µM; hit rate 0.35% among 310,000; AID 2648;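 active means fluorescence ratio B-score, a plate-corrected score, at least three library SD, with initial intensity B-score within 5 SD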
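Assay system: CHO-K1 cells stably expressing KCNQ1. Medium: assay buffer for compound exposure, DMSO matched across wells. Timing: 37 °C overnight plating, 90-min dark dye load, 20-min compound pretreatment. Signal: kinetic FluxOR fluorescence, 10 s baseline plus 110 s post-stimulus.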
KCC2 mod – modulators of human KCC2 chloride dependent transport. Q9H2X9. KCC2 cells, thallium flux FluoZin-2 fluorescence. B-score of Tl+ flux slope (higher = more flux/activation; lower = inhibition) at 10 µM. hit rate 2.2% among 190,000. AID 1456;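 active means thallium flux slope and its plate-corrected score both differing from the plate sample mean at a set confidence after two filtering rounds, in either direction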;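 further: slope of fluorescence scaled to starting intensity during 10 to 20 s after thallium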
KCC2 sec1 – confirmation of human KCC2 transport modulators | hit rate 15% among 3,700 | AID 1713 | normalised thallium flux (F/F0 slope) at 10 µM | HEK293-KCC2, thallium flux, FluoZin2 fluorescence; stronger effect = higher value | shares compounds with KCC2 mod;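 active means thallium flux slope above the same plate's solvent-only control mean plus 3 SD; inconclusive means the two replicate wells disagree; inactive means no significant difference from solvent-only control wells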
KCC2 bumet counter – thallium flux persisting under bumetanide in KCC2 cells, counter-screen secondary assay; shares compounds with KCC2 mod; HEK293-KCC2 + bumetanide/ouabain, thallium flux FluoZin2; stronger effect = higher value; normalized thallium flux at 10 µM; hit rate 49% among 3,700; AID 1714;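 active means thallium entry rate above the same plate's blocked-transporter control wells by more than 3 SD; inconclusive means the two repeat wells disagree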;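 further: raw slope of fluorescence over initial fluorescence between 10 and 20 s after thallium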
KCC2 sec2 – confirmation of human KCC2 transport modulators. shares compounds with KCC2 mod. HEK293-KCC2, thallium flux FluoZin2 fluorescence; actives lie on both sides; F/F0 rise rate, 10–20 s post-thallium. normalized thallium flux at 10 µM. hit rate 23% among 3,700;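 active means thallium flux slope more than 3 SD above or below the plate's solvent-only control mean, mostly below; inconclusive means the two repeat wells disagreed; inactive means no significant shift from solvent-only controls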;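 further: raw slope with 0.1% DMSO as baseline and bumetanide as block control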
HEK counter1 – parental HEK flux effect, counter-screen. shares compounds with KCC2 mod. thallium flux rate (normalised fluorescence) at 10 µM. hit rate 46% among 3,700. HEK293 parental cells, thallium flux FluoZin2, ouabain; baseline-ratio fluorescence slope, 10–20 s after thallium;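 active means thallium flux rate significantly above the same plate's solvent-only control wells, beyond their mean plus 3 SD; inconclusive means the two replicate wells gave conflicting results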
KCC2 ouabain – modulates human KCC2 on retest with ouabain. HEK293-KCC2, thallium flux FluoZin2 fluorescence; bidirectional: low = inhibitor, high = activator. hit rate 48% among 3,700. shares compounds with KCC2 mod. AID 1717. raw Tl+ flux slope (below DMSO = inhibition, above = activation) at 10 µM;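 active means thallium flux slope beyond 3 SD from same-plate DMSO control mean in most replicates, usually higher, sometimes lower; inconclusive means repeat tests gave conflicting results; inactive means no significant difference from controls in most replicates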;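 further: slope of initial-normalized fluorescence between seconds 10 and 20 after thallium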
HEK293 Tl flux2 – acts in parental HEK cells, second KCC2 counter-screen; shares compounds with KCC2 mod; HEK293 parental, thallium flux FluoZin-2 fluorescence slope; thallium flux slope at 10 µM; hit rate 33% among 3,700; AID 1718;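 active means thallium flux slope above the same plate's solvent-control mean plus 3 SD in both duplicate wells; inconclusive means duplicate wells that disagreed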;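 further: run without ouabain in cells lacking the KCC2 cotransporter; slope of fluorescence scaled to its starting value between 10 and 20 s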
An asterisk follows results filed as active; i = inactive; ? = inconclusive; . = not tested or not shown. Most compounds without a hit are left out; they make up all but 4.1% or so of the library.

SMILES	KCNQ1 block	hERG rescue	KCNK9 block	KCNK3 inh	KCNQ1 pot	KCC2 mod	KCC2 sec1	KCC2 bumet counter	KCC2 sec2	HEK counter1	KCC2 ouabain	HEK293 Tl flux2
CC(=O)OCC(=O)C1(O)CCC2C3CCC4=CC(=O)CCC4(C)C3C(O)CC21C (stereo not drawn)	.	.	.	i	.	.	.	.	.	.	.	.
O=S(=O)(c1cccc2cccnc12)N1CCN(Cc2ccccc2)CC1	i	-11.5	i	i	i	-3.06*	0.00703	0.00464	0.0248*	0.00758	0.0172*	0.00964
CCOC(=O)c1ccc(NC(=S)NC(=O)c2nn(CC)cc2Br)cc1	i	-4.7	i	i	i	5.96*	0.0109	0.00974*	0.0339	0.00916*	0.0249	0.0118*
CCOc1nc(-c2ccc(C)cc2)ccc1-c1noc(-c2cccnc2)n1	i	-7.8	i	.	i	2.91*	0.00831	0.00464	0.0287	0.00755	0.0197	0.0104
CCCOc1ccc(NC2=CC(=O)CC(C)(C)C2)cc1	i	-8.7	i	i	i	.	0.00621	0.00514	0.0299	0.00772	0.0184	0.0113
Cc1cc(OCCN2CC(C)OC(C)C2)ccc1[N+](=O)[O-] (stereo not drawn)	i	-15.2	i	i	i	0.605	.	.	.	.	.	.
COc1ccc2nc(NC(=O)CNS(=O)(=O)c3cccs3)sc2c1	i	-8.4	i	i	i	.	0.0105	0.00651	0.0313	0.00766	?	?
CC1(C)Cc2ccccc2C(N/N=C/c2ccc([N+](=O)[O-])cc2)=N1	i	3.6	i	i	i	0.0816	.	.	.	.	.	.
CCn1cc(Br)c(C(=O)NC(=S)Nc2ccc(C(=O)OC)cc2)n1	i	-2.9	i	i	i	6.17*	0.011	0.0181*	0.0336	0.0133*	0.0263	0.0123*
O=C(CCCOC(=O)c1ccc(O)cc1O)c1ccc(Br)cc1	.	.	.	i	.	.	.	.	.	.	.	.
O=C(Nc1nc(-c2ccccn2)cs1)c1ccc(Cl)s1	i	-3.4	i	i	i	37.4*	0.00562	0.0604*	0.06*	0.0601*	0.0544*	0.0629*
CCOc1ccc(Nc2nc(Cc3nnc(SCC(=O)O)o3)cs2)cc1	i	3.6	i	i	i	.	0.00497	0.00498	0.0271	0.00769	0.015*	0.0106
CCOC(=O)C1=C(COC(=O)COc2ccc(Br)cc2)NC(=O)NC1C (stereo not drawn)	i	-22.0	i	i	i	.	.	.	.	.	.	.
N#Cc1c(NC(=O)c2ccccc2)sc2c1CCC2	i	-5.7	i	i	i	.	0.00664	0.00413	0.0278	0.00751	0.0177	0.0101
Cc1c(NC(=O)C(C)OC(=O)CCc2c[nH]c3ccccc23)c(=O)n(-c2ccccc2)n1C (stereo not drawn)	i	-7.3	i	i	i	.	.	.	.	.	.	.
CCc1ccccc1NC(=S)NNC(=O)c1ccccc1Cl	i	-10.3	i	i	i	3.21*	0.017	0.0117*	0.0305	0.0115*	0.0191	0.0135*
O=[N+]([O-])c1ccc(N/N=C/c2sc(N3CCOCC3)nc2-c2ccccc2)c(S(=O)(=O)Nc2ccccc2Cl)c1	.	.	.	i	.	-1.37	.	.	.	.	.	.
FC(F)(F)c1ccccc1NC(=S)N/N=C1\CC2CC=CC12 (stereo not drawn)	.	.	.	i	.	13.3*	?	0.037*	0.0398*	0.0204*	0.0287*	0.0229*
